According to ChEMBL document CHEMBL1134857, “The synthesis and biological evaluation of a novel series of antimicrobials of the oxazolidinone class” (Bioorg Med Chem Lett, 2002):
Converted amounts (≈) assume the structure as drawn.

Tests used:
Enterococcus faecium = experiment: Minimum inhibitory concentration measured against Enterococcus faecium; format: functional
Moraxella catarrhalis = experiment: Minimum inhibitory concentration measured against Moraxella catarrhalis; format: functional
Rattus norvegicus = species: Rattus norvegicus; experiment: Inhibition of mitochondrial protein synthesis (MPS) in rat heart mitochondria; format: functional
Summary of the method: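 Rat heart mitochondria were incubated at 1 mg/mL protein (Bradford) in buffer with translation components (ADP, amino acids). Incorporation of S35 methionine was followed for 1 h at 30 °C, then quenched with cold 5% TCA/5 mM methionine. Triplicate aliquots were filtered, washed and counted. Compounds were tested at 6–7 concentrations, ≤1% organic. IC50 came from the linear portion of the percent-of-control curve, as the mean of ≥2 experiments.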

Streptococcus pneumoniae = experiment: Minimum inhibitory concentration measured against Streptococcus pneumoniae; format: functional
[1] = biological target: T1, Amine oxidase [flavin-containing] B (Rattus norvegicus, UniProt P19643); experiment: Inhibition of Monoamine oxidase B in rat primary hepatocytes; format: cell-based, Hepatocyte
T1 sequence (P19643 whole entry): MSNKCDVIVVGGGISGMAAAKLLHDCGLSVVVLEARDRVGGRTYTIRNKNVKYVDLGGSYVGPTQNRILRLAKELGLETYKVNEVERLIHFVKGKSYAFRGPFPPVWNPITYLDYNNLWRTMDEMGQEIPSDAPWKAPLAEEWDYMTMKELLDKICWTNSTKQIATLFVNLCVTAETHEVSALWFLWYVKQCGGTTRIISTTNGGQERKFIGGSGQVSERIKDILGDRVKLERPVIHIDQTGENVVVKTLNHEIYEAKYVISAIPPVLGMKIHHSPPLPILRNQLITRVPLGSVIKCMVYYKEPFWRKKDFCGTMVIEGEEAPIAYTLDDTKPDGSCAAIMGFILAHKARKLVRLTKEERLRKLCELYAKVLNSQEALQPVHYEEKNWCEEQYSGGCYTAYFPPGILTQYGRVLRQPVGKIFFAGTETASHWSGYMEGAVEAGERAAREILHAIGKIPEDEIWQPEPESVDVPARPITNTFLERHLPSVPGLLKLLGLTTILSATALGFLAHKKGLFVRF

[2] = tested on: Staphylococcus epidermidis; experiment: Minimum inhibitory concentration measured against Staphylococcus epidermidis; format: functional
Staphylococcus aureus = experiment: Minimum inhibitory concentration measured against Staphylococcus aureus; format: functional

Row | Compound | MIC (Enterococcus faecium) | MIC (Moraxella catarrhalis) | IC50 (Rattus norvegicus) | MIC (Streptococcus pneumoniae) | IC50 [1] | MIC [2] | MIC (Staphylococcus aureus)
1 | CC(=O)NC[C@H]1CN(c2ccc(/C=C(\Br)c3c(C)oc[n+]3C)c(F)c2)C(=O)O1 | 32 µg/mL | 64 µg/mL | 54 µM | 8 µg/mL | 21 µM | 16 µg/mL | 32 µg/mL
2 | COC(=O)c1cccc(/C(Br)=C/c2ccc(N3C[C@H](CNC(C)=O)OC3=O)cc2F)c1 | 4 µg/mL (≈ 8.14 µM) | > 128 µg/mL | 150 µM | 32 µg/mL (≈ 65.1 µM) | > 300 µM | 8 µg/mL (≈ 16.3 µM) | 8 µg/mL (≈ 16.3 µM)
3 | COc1ccc(C(C)C)cc1/C(Br)=C/c1ccc(N2C[C@H](CNC(C)=O)OC2=O)cc1F | > 128 µg/mL | 32 µg/mL (≈ 63.3 µM) | – | 64 µg/mL (≈ 127 µM) | – | > 128 µg/mL | > 128 µg/mL
4 | CC(=O)NC[C@H]1CN(c2ccc(/C=C(/F)c3cccnc3)c(F)c2)C(=O)O1 | 4 µg/mL (≈ 10.7 µM) | 32 µg/mL (≈ 85.7 µM) | – | 4 µg/mL (≈ 10.7 µM) | – | 4 µg/mL (≈ 10.7 µM) | 8 µg/mL (≈ 21.4 µM)
5 | CC(=O)NC[C@H]1CN(c2ccc(/C=C(\F)c3nnn(C)n3)c(F)c2)C(=O)O1 | 4 µg/mL (≈ 10.6 µM) | 32 µg/mL (≈ 84.6 µM) | 4.9 µM | 2 µg/mL (≈ 5.29 µM) | > 300 µM | 1 µg/mL (≈ 2.64 µM) | 8 µg/mL (≈ 21.1 µM)
6 | CC(=O)NC[C@H]1CN(c2ccc(/C=C(\Br)c3cccc(C(N)=O)c3)c(F)c2)C(=O)O1 | 2 µg/mL (≈ 4.2 µM) | 16 µg/mL (≈ 33.6 µM) | – | 4 µg/mL (≈ 8.4 µM) | – | 4 µg/mL (≈ 8.4 µM) | 4 µg/mL (≈ 8.4 µM)
7 | CC(=O)NC[C@H]1CN(c2ccc(/C=C(\Br)c3ccccc3)c(F)c2)C(=O)O1 | 16 µg/mL (≈ 36.9 µM) | 128 µg/mL (≈ 295 µM) | > 300 µM | 2 µg/mL (≈ 4.62 µM) | < 9.4 µM | 16 µg/mL (≈ 36.9 µM) | 16 µg/mL (≈ 36.9 µM)
8 | CC(=O)NC[C@H]1CN(c2ccc(/C=C/c3cccnc3)c(F)c2)C(=O)O1 | 2 µg/mL (≈ 5.63 µM) | 16 µg/mL (≈ 45 µM) | 7.8 µM | 16 µg/mL (≈ 45 µM) | 59 µM | 2 µg/mL (≈ 5.63 µM) | 4 µg/mL (≈ 11.3 µM)
9 | CC(=O)NC[C@H]1CN(c2ccc(/C=C(\Br)c3ccccc3C#N)c(F)c2)C(=O)O1 | 4 µg/mL (≈ 8.73 µM) | 128 µg/mL (≈ 279 µM) | 36 µM | 2 µg/mL (≈ 4.36 µM) | > 150 µM | 4 µg/mL (≈ 8.73 µM) | 16 µg/mL (≈ 34.9 µM)
10 | CC(=O)NC[C@H]1CN(c2ccc(/C=C\F)c(F)c2)C(=O)O1 | 8 µg/mL (≈ 27 µM) | 32 µg/mL (≈ 108 µM) | – | 2 µg/mL (≈ 6.75 µM) | – | 8 µg/mL (≈ 27 µM) | 8 µg/mL (≈ 27 µM)

The remaining compounds from weak to strong by MIC (Enterococcus faecium), led by results:

Row | MIC (Enterococcus faecium) | MIC (Moraxella catarrhalis) | IC50 (Rattus norvegicus) | MIC (Streptococcus pneumoniae) | IC50 [1] | MIC [2] | MIC (Staphylococcus aureus) | Compound
11 | 2 µg/mL (≈ 4.08 µM) | 64 µg/mL (≈ 131 µM) | – | 2 µg/mL (≈ 4.08 µM) | – | 2 µg/mL (≈ 4.08 µM) | 4 µg/mL (≈ 8.16 µM) | CC(=O)NC[C@H]1CN(c2ccc(/C=C(\Br)c3cccc(NC(C)=O)c3)c(F)c2)C(=O)O1
12 | 2 µg/mL (≈ 4.61 µM) | 8 µg/mL (≈ 18.4 µM) | 12 µM | 1 µg/mL (≈ 2.3 µM) | 121 µM | 1 µg/mL (≈ 2.3 µM) | 2 µg/mL (≈ 4.61 µM) | CC(=O)NC[C@H]1CN(c2ccc(/C=C(\Br)c3cccnc3)c(F)c2)C(=O)O1
13 | 1 µg/mL (≈ 2.5 µM) | 64 µg/mL (≈ 160 µM) | 9.9 µM | 4 µg/mL (≈ 9.99 µM) | > 300 µM | 0.5 µg/mL (≈ 1.25 µM) | 1 µg/mL (≈ 2.5 µM) | CC(=O)NC[C@H]1CN(c2ccc(/C=C(\F)c3cccc(C=O)c3)c(F)c2)C(=O)O1
14 | 0.5 µg/mL (≈ 1.04 µM) | 2 µg/mL (≈ 4.16 µM) | – | 0.5 µg/mL (≈ 1.04 µM) | – | 0.5 µg/mL (≈ 1.04 µM) | 1 µg/mL (≈ 2.08 µM) | CC(=O)NC[C@H]1CN(c2ccc(/C=C(\Br)c3ccc(C(C)=O)s3)c(F)c2)C(=O)O1
15 | 0.5 µg/mL (≈ 1.08 µM) | 1 µg/mL (≈ 2.17 µM) | 33 µM | 1 µg/mL (≈ 2.17 µM) | > 300 µM | 0.25 µg/mL (≈ 0.542 µM) | 0.5 µg/mL (≈ 1.08 µM) | CC(=O)NC[C@H]1CN(c2ccc(/C=C(\Br)c3cccc(C=O)c3)c(F)c2)C(=O)O1
16 | 0.5 µg/mL (≈ 1.08 µM) | 4 µg/mL (≈ 8.63 µM) | 8 µM | 1 µg/mL (≈ 2.16 µM) | > 150 µM | 1 µg/mL (≈ 2.16 µM) | 2 µg/mL (≈ 4.32 µM) | CC(=O)NC[C@H]1CN(c2ccc(/C=C(\Br)c3cccc(CO)c3)c(F)c2)C(=O)O1
17 | 0.125 µg/mL (≈ 0.273 µM) | 1 µg/mL (≈ 2.18 µM) | 24 µM | 0.25 µg/mL (≈ 0.546 µM) | > 150 µM | 0.125 µg/mL (≈ 0.273 µM) | 0.25 µg/mL (≈ 0.546 µM) | CC(=O)NC[C@H]1CN(c2ccc(/C=C(\Br)c3cccc(C#N)c3)c(F)c2)C(=O)O1
